Results on 17 compounds are retold here after ChEMBL document CHEMBL4387700, “A novel, potent, and orally bioavailable thiazole HCV NS5A inhibitor for the treatment of hepatitis C virus” (Eur J Med Chem, 2019).

This data set in a line: Cytotoxicity against human HuH7 cells assessed as reduction in cell viability by MTS assay. The format is cell-based, Huh-7. In a few lines: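 Viability of Huh-7 cells was read by MTS assay.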

By CC50 is commonly meant the concentration that lowers cell viability or growth by half. Take `COC(=O)N[C@@H](CC(C)C)C(=O)N1CCC[C@H]1c1ncc(-c2ccc(-c3ccc(-c4cnc([C@@H]5CCCN5C(=O)[C@H](CC(C)C)NC(=O)OC)s4)cc3)cc2)s1`: the CC50 is more than 50 µM.

As for `CCCCC(=O)N[C@H](C(=O)N1CCC[C@H]1c1ncc(-c2ccc(-c3ccc(-c4cnc([C@@H]5CCCN5C(=O)[C@H](NC(=O)CCCC)c5ccccc5)s4)cc3)cc2)s1)c1ccccc1`, the CC50 was more than 50 µM.

Turning to `CC(C)(C)C(=O)N[C@@H](C(=O)N1CCC[C@H]1c1ncc(-c2ccc(-c3ccc(-c4cnc([C@@H]5CCCN5C(=O)[C@H](NC(=O)C(C)(C)C)c5ccccc5)s4)cc3)cc2)s1)c1ccccc1`, the CC50 was more than 50 µM.

`O=C(CCN1CCCC1)N[C@@H](C(=O)N1CCC[C@H]1c1ncc(-c2ccc(-c3ccc(-c4cnc([C@@H]5CCCN5C(=O)[C@H](NC(=O)CCN5CCCC5)c5ccccc5)s4)cc3)cc2)s1)c1ccccc1`: the CC50 is more than 50 µM.

As to `O=C(N[C@H](C(=O)N1CCC[C@H]1c1ncc(-c2ccc(-c3ccc(-c4cnc([C@@H]5CCCN5C(=O)[C@H](NC(=O)N5CCCC5)c5ccccc5)s4)cc3)cc2)s1)c1ccccc1)N1CCCC1`, the CC50 is more than 50 µM.

Consider `COC(=O)N[C@@H](C(=O)N1CCC[C@H]1c1ncc(-c2ccc(-c3ccc(-c4cnc([C@@H]5CCCN5C(=O)[C@H](NC(=O)OC)c5ccccc5)s4)cc3)cc2)s1)c1ccccc1`, for which the CC50 is more than 50 µM.

`O=C(N[C@H](C(=O)N1CCC[C@H]1c1ncc(-c2ccc(-c3ccc(-c4cnc([C@@H]5CCCN5C(=O)[C@H](NC(=O)c5ccncc5)c5ccccc5)s4)cc3)cc2)s1)c1ccccc1)c1ccncc1`: the CC50 is more than 50 µM.

Take `O=C(N[C@@H](C(=O)N1CCC[C@H]1c1ncc(-c2ccc(-c3ccc(-c4cnc([C@@H]5CCCN5C(=O)[C@H](NC(=O)C5CC5)C5CCCCC5)s4)cc3)cc2)s1)C1CCCCC1)C1CC1`: the cytotoxic concentration (CC50) was more than 50 µM.

In the case of `O=C(CCn1cccc1)N[C@@H](C(=O)N1CCC[C@H]1c1ncc(-c2ccc(-c3ccc(-c4cnc([C@@H]5CCCN5C(=O)[C@H](NC(=O)CCn5cccc5)c5ccccc5)s4)cc3)cc2)s1)c1ccccc1`, the 50% cytotoxic concentration (CC50) is more than 50 µM.

With `O=C(N[C@H](C(=O)N1CCC[C@H]1c1ncc(-c2ccc(-c3ccc(-c4cnc([C@@H]5CCCN5C(=O)[C@H](NC(=O)c5ccoc5)c5ccccc5)s4)cc3)cc2)s1)c1ccccc1)c1ccoc1`, the 50% cytotoxic concentration (CC50) was more than 50 µM.

With `O=C(Cc1ccccc1)N[C@H](C(=O)N1CCC[C@H]1c1ncc(-c2ccc(-c3ccc(-c4cnc([C@@H]5CCCN5C(=O)[C@H](NC(=O)Cc5ccccc5)c5ccccc5)s4)cc3)cc2)s1)c1ccccc1`, the half-maximal cytotoxic concentration (CC50) was more than 50 µM.

For `CCN(CC)CCC(=O)N[C@@H](C(=O)N1CCC[C@H]1c1ncc(-c2ccc(-c3ccc(-c4cnc([C@@H]5CCCN5C(=O)[C@H](NC(=O)CCN(CC)CC)c5ccccc5)s4)cc3)cc2)s1)c1ccccc1`, the CC50 is more than 50 µM.

On to `CCCCCC(=O)N[C@H](C(=O)N1CCC[C@H]1c1ncc(-c2ccc(-c3ccc(-c4cnc([C@@H]5CCCN5C(=O)[C@H](NC(=O)CCCCC)c5ccccc5)s4)cc3)cc2)s1)c1ccccc1`, for which the half-maximal cytotoxic concentration (CC50) was more than 50 µM.

Take `CCN(CC)CCC(=O)N[C@H](C(=O)N1CCC[C@H]1c1ncc(-c2ccc(-c3ccc(-c4cnc([C@@H]5CCCN5C(=O)[C@H](NC(=O)CCN(CC)CC)c5ccccc5)s4)cc3)cc2)s1)c1ccccc1`: the CC50 is more than 50 µM.

On to `CN(C)CCC(=O)N[C@@H](C(=O)N1CCC[C@H]1c1ncc(-c2ccc(-c3ccc(-c4cnc([C@@H]5CCCN5C(=O)[C@H](NC(=O)CCN(C)C)c5ccccc5)s4)cc3)cc2)s1)c1ccccc1`, for which the 50% cytotoxic concentration (CC50) was more than 50 µM.

Take `O=C(N[C@@H](C(=O)N1CCC[C@H]1c1ncc(-c2ccc(-c3ccc(-c4cnc([C@@H]5CCCN5C(=O)[C@H](NC(=O)N5CCCC5)c5ccccc5)s4)cc3)cc2)s1)c1ccccc1)N1CCCC1`: the CC50 is more than 50 µM.

Take `O=C(N[C@@H](C(=O)N1CCC[C@H]1c1ncc(-c2ccc(-c3ccc(-c4cnc([C@@H]5CCCN5C(=O)[C@H](NC(=O)N5CCCCC5)c5ccccc5)s4)cc3)cc2)s1)c1ccccc1)N1CCCCC1`: the half-maximal cytotoxic concentration (CC50) was more than 50 µM.
